In ChEMBL document CHEMBL1828603, “Synthesis, antimicrobial activity and possible mechanism of action of 9-bromo-substituted indolizinoquinoline-5,12-dione derivatives” (2011):
In brackets after ≈: the same amount, converted by molar mass. Activity calls are given as the source filed them. The calls are words filed in the database; no cut-off is given here.

Assays:
Candida albicans = assay: Antifungal activity against Candida albicans ATCC 10231 by broth microdilution method; format: functional
Streptococcus = assay: Antimicrobial activity against hemolytic Streptococcus Group B CMCC 32210 by broth microdilution method; format: functional
In short: (§1)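 Two-fold broth microdilution in Mueller-Hinton broth. Compound in DMSO added to bacterial culture at 5 × 10^5 cells/ml, starting at 64 µg/ml, then serially doubled down. Incubated at 37 °C overnight and read as OD600. MIC taken as the minimum inhibitory concentration, obtained in at least two independent experiments.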

Enterococcus faecalis = assay: Antimicrobial activity against Enterococcus faecalis ATCC 29212 by broth microdilution method; format: functional; in short: as §1
[1] = system: Salmonella enterica subsp. enterica serovar Paratyphi B; assay: Antimicrobial activity against Salmonella paratyphi B CMCC 50094 by broth microdilution method; format: functional
In short: (§2)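 Two-fold serial dilution in Mueller-Hinton broth, starting at 64 µg/ml. Compound was added as a DMSO solution to bacterial culture at 5 × 10^5 cells/ml, then double-diluted. Plates were incubated overnight at 37 °C and OD600 was read. MIC was taken from at least two independent experiments.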

Staphylococcus aureus [2] = assay: Antimicrobial activity against methicillin-resistant Staphylococcus aureus ATCC 43300 by broth microdilution method; format: functional; in short: as §2
Escherichia coli [3] = assay: Antimicrobial activity against Escherichia coli ATCC 25922 by broth microdilution method; format: functional; in short: as §1
Staphylococcus aureus [4] = assay: Antimicrobial activity against Staphylococcus aureus ATCC 25923 by broth microdilution method; format: functional; in short: as §1
Pseudomonas aeruginosa = assay: Antimicrobial activity against Pseudomonas aeruginosa ATCC 27853 by broth microdilution method; format: functional; in short: as §1
[5] = system: Staphylococcus epidermidis; assay: Antimicrobial activity against Staphylococcus epidermidis ATCC 12228 by broth microdilution method; format: functional; in short: as §1
Staphylococcus aureus [6] = assay: Ratio of MIC for vancomycin to compound for methicillin-resistant Staphylococcus aureus ATCC 43300 by broth microdilution method; format: functional
Escherichia coli [7] = conditions: 1 to 125 uM
Escherichia coli [8] = assay: Inhibition of Escherichia coli topoisomerase 4 assessed as decatenation of kDNA at 25 uM after 30 mins by electrophoresis
In short: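 Decatenation assay with 1 U Topo IV and 200 ng catenated kDNA in HEPES–KOH pH 7.6 buffer (potassium glutamate, magnesium acetate, DTT, 1 mM ATP, BSA), 37 °C for 30 min. Stopped with chloroform/iso-amyl alcohol (24:1), then run on 1% agarose gel in TAE at 10 V/cm.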

[9] = target: DNA gyrase (Staphylococcus aureus) (UniProt P0A0K8+P20831); assay: Inhibition of Staphylococcus aureus DNA gyrase supercoiling activity using pHOT1 DNA as substrate at 125 uM after 60 mins by agarose gel electrophoretic analysis; format: protein-complex assay
In short: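 Supercoiling assay with 1 U DNA gyrase (E. coli or S. aureus) and 0.5 µg relaxed pHOT1 DNA in Tris–HCl pH 7.5 buffer (KCl, MgCl2, DTT, spermidine, 1 mM ATP, glycerol, BSA), ± compound, 37 °C for 60 min. Stopped with proteinase K, run on 1% agarose in TAE at 3 V/cm, stained with Gel Red and imaged under UV.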

Staphylococcus aureus [10] = assay: Inhibition of Staphylococcus aureus topoisomerase 4-mediated relaxation of supercoiled pBR322 DNA at 1 uM after 30 mins by agarose gel electrophoretic analysis
In short: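 Relaxation assay with 1 U Topo IV and 0.5 µg supercoiled pBR322 DNA in HEPES–KOH pH 7.6 buffer (potassium glutamate, magnesium acetate, DTT, 1 mM ATP, BSA), 37 °C for 30 min. Stopped with chloroform/iso-amyl alcohol (24:1), then run on 1% agarose gel in TAE at 5 V/cm.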

Chain of DNA gyrase (Staphylococcus aureus) (P0A0K8 2-644 limits assumed): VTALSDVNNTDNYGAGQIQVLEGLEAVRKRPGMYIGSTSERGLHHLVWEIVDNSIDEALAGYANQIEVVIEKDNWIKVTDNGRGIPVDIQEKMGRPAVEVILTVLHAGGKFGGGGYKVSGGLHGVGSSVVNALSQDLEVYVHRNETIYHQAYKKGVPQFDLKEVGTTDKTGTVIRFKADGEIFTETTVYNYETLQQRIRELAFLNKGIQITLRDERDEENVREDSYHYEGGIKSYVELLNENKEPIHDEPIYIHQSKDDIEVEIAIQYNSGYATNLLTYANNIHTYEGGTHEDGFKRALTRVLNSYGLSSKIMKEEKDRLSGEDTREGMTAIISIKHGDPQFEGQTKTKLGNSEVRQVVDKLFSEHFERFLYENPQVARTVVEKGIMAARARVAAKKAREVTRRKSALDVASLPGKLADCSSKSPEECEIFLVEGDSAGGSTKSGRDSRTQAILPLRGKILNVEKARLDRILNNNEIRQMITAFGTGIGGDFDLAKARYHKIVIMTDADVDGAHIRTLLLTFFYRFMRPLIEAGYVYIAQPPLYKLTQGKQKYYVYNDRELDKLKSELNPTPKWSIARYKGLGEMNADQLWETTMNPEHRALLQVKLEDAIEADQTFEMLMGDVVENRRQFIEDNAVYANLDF
Chain of DNA gyrase (Staphylococcus aureus) (P20831 whole entry partner): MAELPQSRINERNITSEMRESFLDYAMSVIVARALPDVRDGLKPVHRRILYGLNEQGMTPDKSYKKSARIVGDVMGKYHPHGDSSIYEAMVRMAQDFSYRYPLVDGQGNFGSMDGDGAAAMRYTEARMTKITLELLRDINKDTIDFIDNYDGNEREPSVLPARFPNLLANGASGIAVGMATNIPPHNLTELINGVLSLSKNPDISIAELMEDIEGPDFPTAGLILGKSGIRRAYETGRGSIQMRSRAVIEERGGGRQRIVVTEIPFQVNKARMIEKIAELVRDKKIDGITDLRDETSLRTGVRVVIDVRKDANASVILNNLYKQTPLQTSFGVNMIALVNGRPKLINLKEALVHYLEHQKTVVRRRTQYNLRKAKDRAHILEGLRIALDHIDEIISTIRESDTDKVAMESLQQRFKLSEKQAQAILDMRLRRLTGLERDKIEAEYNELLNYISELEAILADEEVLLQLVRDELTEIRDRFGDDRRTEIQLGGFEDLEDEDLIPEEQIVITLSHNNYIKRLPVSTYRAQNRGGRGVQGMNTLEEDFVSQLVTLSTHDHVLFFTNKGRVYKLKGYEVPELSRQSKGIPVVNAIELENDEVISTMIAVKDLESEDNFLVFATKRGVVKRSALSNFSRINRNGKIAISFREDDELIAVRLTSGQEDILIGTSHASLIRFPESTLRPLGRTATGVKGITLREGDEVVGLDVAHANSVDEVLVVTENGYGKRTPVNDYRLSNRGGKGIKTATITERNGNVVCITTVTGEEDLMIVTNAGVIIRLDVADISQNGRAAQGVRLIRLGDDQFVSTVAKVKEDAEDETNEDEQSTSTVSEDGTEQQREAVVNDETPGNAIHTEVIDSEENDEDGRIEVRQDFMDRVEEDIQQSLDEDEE

Row | SMILES | MIC (Candida albicans) [µg/mL] | MIC (Streptococcus) [µg/mL] | MIC (Enterococcus faecalis) [µg/mL] | MIC [1] [µg/mL] | MIC (Staphylococcus aureus [2]) [µg/mL] | MIC (Escherichia coli [3]) [µg/mL] | MIC (Staphylococcus aureus [4]) [µg/mL] | MIC (Pseudomonas aeruginosa) [µg/mL] | MIC [5] [µg/mL] | Ratio (Staphylococcus aureus [6]) | inhibition (Escherichia coli [7]) | inhibition (Escherichia coli [8]) | inhibition [9] | inhibition (Staphylococcus aureus [10])
1 | O=C1c2cccnc2C(=O)c2c1c(C(=O)NCCN1CCOCC1)c1ccc(Br)cn21 | > 64 | 0.5 (≈ 1.03 µM) | 4 (≈ 8.28 µM) | > 64 | 8 (≈ 16.6 µM) | 64 (≈ 132 µM) | 1 (≈ 2.07 µM) | 64 (≈ 132 µM) | 4 (≈ 8.28 µM) | – | – | – | – | –
2 | O=C1c2cccnc2C(=O)c2c1c(C(=O)NCCN1CCCCC1)c1ccc(Br)cn21 | > 64 | 0.5 (≈ 1.04 µM) | 2 (≈ 4.15 µM) | 64 (≈ 133 µM) | 2 (≈ 4.15 µM) | 64 (≈ 133 µM) | 1 (≈ 2.08 µM) | 64 (≈ 133 µM) | 1 (≈ 2.08 µM) | – | – | – | – | –
3 | COC(=O)c1c2c(n3cc(Br)ccc13)C(=O)c1ncccc1C2=O | > 64 | 0.031 (≈ 0.0805 µM) | 0.031 (≈ 0.0805 µM) | > 64 | 0.063 (≈ 0.164 µM) | 64 (≈ 166 µM) | 0.031 (≈ 0.0805 µM) | > 64 | 0.016 (≈ 0.0415 µM) | 16 | – | – | – | –
4 | O=C1c2cccnc2C(=O)c2c1c(C(=O)NCCN1CCCC1)c1ccc(Br)cn21 | > 64 | 0.5 (≈ 1.07 µM) | 2 (≈ 4.28 µM) | > 64 | 4 (≈ 8.56 µM) | > 64 | 4 (≈ 8.56 µM) | > 64 | 1 (≈ 2.14 µM) | – | – | – | – | –
5 | CN(C)CCOC(=O)c1c2c(n3cc(Br)ccc13)C(=O)c1ncccc1C2=O | > 64 | 0.031 (≈ 0.0701 µM) | 0.13 (≈ 0.294 µM) | 1 (≈ 2.26 µM) | 0.13 (≈ 0.294 µM) | 2 (≈ 4.52 µM) | 0.13 (≈ 0.294 µM) | > 64 | 0.13 (≈ 0.294 µM) | – | – | – | – | –
6 | CCN(CC)C(=O)c1c2c(n3cc(Br)ccc13)C(=O)c1ncccc1C2=O | > 64 | 8 (≈ 18.8 µM) | 16 (≈ 37.5 µM) | > 64 | 16 (≈ 37.5 µM) | > 64 | 8 (≈ 18.8 µM) | > 64 | 16 (≈ 37.5 µM) | – | – | – | – | –
7 | O=C1c2cccnc2C(=O)c2c1c(C(=O)OCC(F)(F)F)c1ccc(Br)cn21 | > 64 | 0.031 (≈ 0.0684 µM) | 0.016 (≈ 0.0353 µM) | > 64 | 0.031 (≈ 0.0684 µM) | > 64 | 0.031 (≈ 0.0684 µM) | > 64 | 0.016 (≈ 0.0353 µM) | 32 | – | – | – | –
8 | O=C1c2cccnc2C(=O)c2c1c(C(=O)OCCN1CCCCC1)c1ccc(Br)cn21 | > 64 | 0.031 (≈ 0.0643 µM) | 0.031 (≈ 0.0643 µM) | 16 (≈ 33.2 µM) | 0.5 (≈ 1.04 µM) | 4 (≈ 8.29 µM) | 0.063 (≈ 0.131 µM) | > 64 | 0.063 (≈ 0.131 µM) | – | – | – | – | –
9 | O=C1c2cccnc2C(=O)c2c1c(C(=O)N1CCOCC1)c1ccc(Br)cn21 | > 64 | 16 (≈ 36.3 µM) | > 64 | > 64 | 64 (≈ 145 µM) | > 64 | 16 (≈ 36.3 µM) | > 64 | 32 (≈ 72.7 µM) | – | – | – | – | –
10 | O=C1c2cccnc2C(=O)c2c1c(C(=O)NCCCN1CCOCC1)c1ccc(Br)cn21 | > 64 | 1 (≈ 2.01 µM) | 4 (≈ 8.04 µM) | > 64 | 4 (≈ 8.04 µM) | > 64 | 8 (≈ 16.1 µM) | > 64 | 4 (≈ 8.04 µM) | – | – | – | – | –
11 | CN(C)CCCNC(=O)c1c2c(n3cc(Br)ccc13)C(=O)c1ncccc1C2=O | > 64 | 1 (≈ 2.2 µM) | 4 (≈ 8.79 µM) | > 64 | 4 (≈ 8.79 µM) | > 64 | 4 (≈ 8.79 µM) | > 64 | 8 (≈ 17.6 µM) | – | – | – | – | –
12 | CN1CCN(C(=O)c2c3c(n4cc(Br)ccc24)C(=O)c2ncccc2C3=O)CC1 | > 64 | 8 (≈ 17.6 µM) | > 64 | > 64 | 32 (≈ 70.6 µM) | > 64 | 16 (≈ 35.3 µM) | > 64 | 32 (≈ 70.6 µM) | – | – | – | – | –
13 | O=C1c2cccnc2C(=O)c2c1c(C(=O)NCCCN1CCCCC1)c1ccc(Br)cn21 | > 64 | 1 (≈ 2.02 µM) | 2 (≈ 4.04 µM) | > 64 | 4 (≈ 8.07 µM) | > 64 | 2 (≈ 4.04 µM) | > 64 | 8 (≈ 16.1 µM) | – | – | – | – | –
14 | O=C(O)c1cn(C2CC2)c2cc(N3CCNCC3)c(F)cc2c1=O | – | – | – | – | – | – | – | – | – | – | Active | Active | inactive | Active
15 | O=C1c2cccnc2C(=O)c2c1c(C(=O)N1CCCC1)c1ccc(Br)cn21 | > 64 | 16 (≈ 37.7 µM) | > 64 | > 64 | 64 (≈ 151 µM) | > 64 | 8 (≈ 18.9 µM) | > 64 | 32 (≈ 75.4 µM) | – | – | – | – | –
16 | O=C1c2cccnc2C(=O)c2c1c(C(=O)OCCF)c1ccc(Br)cn21 | > 64 | 0.031 (≈ 0.0743 µM) | 0.016 (≈ 0.0384 µM) | > 64 | 0.063 (≈ 0.151 µM) | > 64 | 0.031 (≈ 0.0743 µM) | > 64 | 0.016 (≈ 0.0384 µM) | 16 | – | – | – | –
17 | O=C1c2cccnc2C(=O)c2c1c(C(=O)NCCCN1CCCC1)c1ccc(Br)cn21 | > 64 | 1 (≈ 2.08 µM) | 4 (≈ 8.31 µM) | > 64 | 4 (≈ 8.31 µM) | > 64 | 8 (≈ 16.6 µM) | > 64 | 4 (≈ 8.31 µM) | – | – | – | – | –
18 | CN(C)CCNC(=O)c1c2c(n3cc(Br)ccc13)C(=O)c1ncccc1C2=O | > 64 | 0.5 (≈ 1.13 µM) | 1 (≈ 2.27 µM) | > 64 | 4 (≈ 9.06 µM) | > 64 | 4 (≈ 9.06 µM) | > 64 | 2 (≈ 4.53 µM) | – | – | – | – | –
19 | CCN(CC)CCNC(=O)c1c2c(n3cc(Br)ccc13)C(=O)c1ncccc1C2=O | > 64 | 0.5 (≈ 1.07 µM) | 4 (≈ 8.52 µM) | > 64 | 4 (≈ 8.52 µM) | > 64 | 4 (≈ 8.52 µM) | > 64 | 2 (≈ 4.26 µM) | – | – | – | – | –
20 | O=C1c2cccnc2C(=O)c2c1c(C(=O)OCCN1CCOCC1)c1ccc(Br)cn21 | > 64 | 0.063 (≈ 0.13 µM) | 0.13 (≈ 0.268 µM) | > 64 | 0.25 (≈ 0.516 µM) | 32 (≈ 66.1 µM) | 0.25 (≈ 0.516 µM) | > 64 | 0.25 (≈ 0.516 µM) | – | – | – | – | –
21 | CC(=O)N1CCN(C(=O)c2c3c(n4cc(Br)ccc24)C(=O)c2ncccc2C3=O)CC1 | > 64 | 16 (≈ 33.2 µM) | > 64 | > 64 | > 64 | > 64 | 64 (≈ 133 µM) | > 64 | > 64 | – | – | – | – | –
22 | CCN(CC)CCCNC(=O)c1c2c(n3cc(Br)ccc13)C(=O)c1ncccc1C2=O | > 64 | 1 (≈ 2.07 µM) | 4 (≈ 8.28 µM) | > 64 | 8 (≈ 16.6 µM) | > 64 | 8 (≈ 16.6 µM) | > 64 | 4 (≈ 8.28 µM) | – | – | – | – | –
23 | CC1(C)S[C@@H]2[C@H](NC(=O)Cc3ccccc3)C(=O)N2[C@H]1C(=O)O [PENICILLIN G] | – | < 0.031 | 2 (≈ 5.98 µM) | 2 (≈ 5.98 µM) | > 64 | 64 (≈ 191 µM) | < 0.031 | > 64 | 16 (≈ 47.8 µM) | – | – | – | – | –
24 | O=C1c2cccnc2C(=O)c2c1c(C(=O)N1CCSCC1)c1ccc(Br)cn21 | > 64 | 64 (≈ 140 µM) | > 64 | > 64 | 64 (≈ 140 µM) | > 64 | > 64 | > 64 | > 64 | – | – | – | – | –
